Measured values from ChEMBL document CHEMBL1143739, “SAR study of bicyclo[4.1.0]heptanes as melanin-concentrating hormone receptor R1 antagonists: taming hERG” (Bioorg Med Chem, 2007).
Active and inactive are the calls of the source. No cut-off for these calls is given here.

How the values were obtained:
[1] = target: Melanin-concentrating hormone receptor 1 (Mus musculus) (UniProt Q8JZL2); assay: Ex vivo displacement of [125I]S36057 binding from mouse brain MCHR1 at 30 mg/kg, po after 6 hrs; format: functional, organism-based; set-up: dose 30 mg/kg
[2] = target: Melanin-concentrating hormone receptor 1 (Mus musculus) (UniProt Q8JZL2); assay: Ex vivo displacement of [125I]S36057 binding from mouse brain MCHR1 at 30 mg/kg, po after 24 hrs; format: functional, organism-based; set-up: dose 30 mg/kg
[3] = target: Melanin-concentrating hormone receptor 1 (Homo sapiens, UniProt Q99705); assay: Displacement of [125I]MCH from MCHR1 expressed in CHO cells; format: cell-based
Method in brief: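 Human MCH R1, CHO cell membranes (0.1 mg/mL) on SPA beads (1 mg/mL). Buffer: 25 mM HEPES, 10 mM MgCl2, 5 mM MnCl2, 0.1% BSA, pH 7.4. Incubation 2–4 h at room temperature, scintillation count. Ki by non-linear regression; mean ± range of two determinations, each in quadruplicate.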

[4] = target: Voltage-gated inwardly rectifying potassium channel KCNH2 (Homo sapiens, UniProt Q12809); assay: (§1) Inhibition of hERG expressed in CHO cells at 5 ug/mL by rubidium efflux assay; format: toxicity, cell-based; conditions: cho
Method in brief: (§2)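 hERG-CHO cells plated 24 h, then loaded 3 h in HEPES-buffered saline with 5.4 mM RbCl. Compound added and equilibrated 30 min at 37 °C. Cells washed three times in Rb-free saline (5.4 mM KCl), then depolarized 5 min with 45.4 mM KCl.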

[5] = target: T1, hERG (KCNH2) (Homo sapiens, UniProt Q12809); assay: as §1; format: toxicity, cell-based; conditions: CHO cells that express hERG; method in brief: as §2
[6] = target: T1, hERG (KCNH2); assay: Inhibition of hERG expressed in CHO cells at […] by rubidium efflux assay; format: toxicity, cell-based; conditions: CHO cells that express hERG

Chain of Melanin-concentrating hormone receptor 1 (Q99705 whole entry): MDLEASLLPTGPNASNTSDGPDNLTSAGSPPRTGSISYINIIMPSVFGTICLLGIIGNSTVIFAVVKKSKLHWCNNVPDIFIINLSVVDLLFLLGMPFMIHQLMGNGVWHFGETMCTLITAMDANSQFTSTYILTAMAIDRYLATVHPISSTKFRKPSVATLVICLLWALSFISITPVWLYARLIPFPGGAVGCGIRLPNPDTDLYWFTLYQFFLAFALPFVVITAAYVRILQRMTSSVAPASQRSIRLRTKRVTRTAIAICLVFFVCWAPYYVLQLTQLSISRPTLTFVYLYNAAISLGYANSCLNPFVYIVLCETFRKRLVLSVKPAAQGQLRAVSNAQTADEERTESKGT
T1 sequence (Q12809 whole entry): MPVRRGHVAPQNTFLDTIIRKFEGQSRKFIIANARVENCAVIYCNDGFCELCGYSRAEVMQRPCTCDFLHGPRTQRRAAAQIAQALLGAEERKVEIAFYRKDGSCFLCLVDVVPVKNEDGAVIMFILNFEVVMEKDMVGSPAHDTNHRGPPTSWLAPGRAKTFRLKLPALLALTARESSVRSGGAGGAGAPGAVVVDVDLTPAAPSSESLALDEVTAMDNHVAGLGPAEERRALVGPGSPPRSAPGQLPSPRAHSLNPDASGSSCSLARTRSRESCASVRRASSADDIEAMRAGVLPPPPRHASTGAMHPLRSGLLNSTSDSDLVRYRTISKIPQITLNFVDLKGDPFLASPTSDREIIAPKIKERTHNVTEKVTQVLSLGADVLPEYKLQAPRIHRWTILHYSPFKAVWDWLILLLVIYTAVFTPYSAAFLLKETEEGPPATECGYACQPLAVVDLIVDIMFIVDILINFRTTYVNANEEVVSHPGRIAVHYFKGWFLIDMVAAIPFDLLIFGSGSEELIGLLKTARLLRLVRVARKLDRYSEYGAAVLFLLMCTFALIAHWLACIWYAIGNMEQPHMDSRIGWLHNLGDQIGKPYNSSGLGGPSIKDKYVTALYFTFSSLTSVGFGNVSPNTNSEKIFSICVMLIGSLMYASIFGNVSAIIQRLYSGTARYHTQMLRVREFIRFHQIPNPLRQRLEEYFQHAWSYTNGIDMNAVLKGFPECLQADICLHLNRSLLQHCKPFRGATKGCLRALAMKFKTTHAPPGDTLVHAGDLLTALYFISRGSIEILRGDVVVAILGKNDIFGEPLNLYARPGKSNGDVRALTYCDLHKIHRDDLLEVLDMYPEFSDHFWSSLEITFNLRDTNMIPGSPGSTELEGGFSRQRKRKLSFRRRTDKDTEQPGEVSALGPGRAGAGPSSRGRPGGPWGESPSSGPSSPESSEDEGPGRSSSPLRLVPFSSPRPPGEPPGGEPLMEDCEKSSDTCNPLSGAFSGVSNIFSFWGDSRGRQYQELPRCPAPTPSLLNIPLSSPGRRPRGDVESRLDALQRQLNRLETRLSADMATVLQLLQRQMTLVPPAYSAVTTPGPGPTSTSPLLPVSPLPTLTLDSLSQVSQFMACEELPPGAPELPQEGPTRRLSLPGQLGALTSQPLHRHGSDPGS
Chain of Voltage-gated inwardly rectifying potassium channel KCNH2 (Q12809 whole entry): as above
Chain of Melanin-concentrating hormone receptor 1 (Mus musculus) (Q8JZL2 whole entry): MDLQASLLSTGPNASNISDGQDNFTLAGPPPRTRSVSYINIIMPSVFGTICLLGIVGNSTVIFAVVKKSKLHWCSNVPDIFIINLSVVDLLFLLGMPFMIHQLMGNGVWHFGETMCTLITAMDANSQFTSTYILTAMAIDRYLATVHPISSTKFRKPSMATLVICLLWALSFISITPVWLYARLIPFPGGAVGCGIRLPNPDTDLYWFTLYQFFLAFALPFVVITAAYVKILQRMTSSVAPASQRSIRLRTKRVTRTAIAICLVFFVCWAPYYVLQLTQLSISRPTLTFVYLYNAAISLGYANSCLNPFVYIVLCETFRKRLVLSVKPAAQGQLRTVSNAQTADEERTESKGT

| Structure (SMILES) | Activity [1] | Activity [2] | Ki [3] | Activity [4] | inhibition at 5 ug/mL [5] | inhibition at […] [6] |
| --- | --- | --- | --- | --- | --- | --- |
| CC(C)N(CCO)CCN(C(=O)Nc1cc(Cl)nc(Cl)c1)[C@@H]1CC[C@]2(c3cccc(C#N)c3)CC2C1 (stereo partly specified) | 99% | inactive | 1.6 nM | Not Active |  |  |
| O=C(Nc1ccc(F)c(Cl)c1)N(CCN1CCCC1)C1CC=C(c2cccnc2)CC1 (stereo unspecified) | 16% |  | 30 nM |  |  |  |
| NCc1ccc(C2=CCC(N(CCN3CCCC3)C(=O)Nc3ccc(F)c(Cl)c3)CC2)s1 (stereo unspecified) | 77% | 57% | 8.2 nM |  | 26% |  |
| CS(=O)(=O)N1CCC(CN(C(=O)Nc2cc(Cl)nc(Cl)c2)[C@@H]2CC[C@]3(c4cccc(CN)c4)CC3C2)CC1 (stereo partly specified) | 0% |  | 2.4 nM |  | 3% | -1% |
| CC(C)N(CCN(C(=O)Nc1ccc(F)c(Cl)c1)[C@@H]1CC[C@]2(c3cccc(C#N)c3)CC2C1)[C@@H](C)CO (stereo partly specified) | 75% | 35% | 5.2 nM |  | 82% |  |
| CC(C)N(CCN(C(=O)Nc1ccc(F)c(Cl)c1)[C@@H]1CC[C@]2(c3cccc(C#N)c3)CC2C1)C(C)C (stereo partly specified) | 83% | inactive | 5 nM |  | 78% | 44% |
| CC(C)N(CCN(C(=O)Nc1cc(Cl)nc(Cl)c1)[C@@H]1CC[C@]2(c3cccc(C#N)c3)CC2C1)[C@@H](C)CO (stereo partly specified) | 99% | 81% | 1.6 nM |  | 60% |  |
| CO/N=C/c1cccc([C@]23CC[C@@H](N(CCN(C(C)C)C(C)C)C(=O)Nc4ccc(F)c(Cl)c4)CC2C3)c1 (stereo partly specified) | 62% | inactive | 4.1 nM |  | 76% |  |
| CC(C)NCCN(C(=O)Nc1cc(Cl)nc(Cl)c1)[C@@H]1CC[C@]2(c3cccc(C#N)c3)CC2C1 (stereo partly specified) | 93% | 70% | 1.9 nM | Not Active |  |  |
| CS(=O)(=O)N1CCC(CN(C(=O)Nc2cc(Cl)nc(Cl)c2)[C@@H]2CC[C@]3(c4cccc(CN5CC[C@H](O)C5)c4)CC3C2)CC1 (stereo partly specified) | 1% |  | 8.9 nM |  | 0% | -7% |
| CC(=O)c1ccc(C2=CCC(N(CCN3CCCC3)C(=O)Nc3ccc(F)c(Cl)c3)CC2)s1 (stereo unspecified) | 59% | 3% | 31 nM |  | 43% |  |
| NCc1cnc(C2=CCC(N(CCN3CCCC3)C(=O)Nc3ccc(F)c(Cl)c3)CC2)s1 (stereo unspecified) | 37% |  | 17 nM |  | 14% |  |
| CS(=O)(=O)N1CCC(CN(C(=O)Nc2ccc(F)c(Cl)c2)[C@@H]2CC[C@]3(c4cccc(CN)c4)CC3C2)CC1 (stereo partly specified) | 0% |  | 9.9 nM |  | 14% | 8% |
| CC1CC[C@@H](CO)N1CCN(C(=O)Nc1cc(Cl)nc(Cl)c1)[C@@H]1CC[C@]2(c3cccc(C#N)c3)CC2C1 (stereo partly specified) | 82% | 41% | 1.2 nM |  | 60% |  |
| CC(C)N(CCF)CCN(C(=O)Nc1cc(Cl)nc(Cl)c1)[C@@H]1CC[C@]2(c3cccc(C#N)c3)CC2C1 (stereo partly specified) | 99% | 97% | 10 nM |  | 50% |  |
| CC(C)N(CCN(C(=O)Nc1ccc(F)c(Cl)c1)[C@@H]1CC[C@]2(c3cccc(C#N)c3)CC2C1)[C@H](C)CO (stereo partly specified) | 73% | 25% | 9.4 nM | Not Active |  |  |
| CC1CC[C@@H](CO)N1CCN(C(=O)Nc1ccc(F)c(Cl)c1)[C@@H]1CC[C@]2(c3cccc(C#N)c3)CC2C1 (stereo partly specified) | 31% | 2% | 11 nM |  | 78% |  |
| CN(C)Cc1cccc([C@]23CC[C@@H](N(CC4CCN(S(C)(=O)=O)CC4)C(=O)Nc4cc(Cl)nc(Cl)c4)CC2C3)c1 (stereo partly specified) | 0% |  | 3.3 nM |  | 7% | 8% |
| N#Cc1ccc(C2=CCC(N(CCN3CCCC3)C(=O)Nc3ccc(F)c(Cl)c3)CC2)s1 (stereo unspecified) | 84% | 97% | 4.2 nM |  | 74% |  |
| N#Cc1cccc([C@]23CC[C@@H](N(CCN4CCC[C@H]4CO)C(=O)Nc4ccc(F)c(Cl)c4)CC2C3)c1 (stereo partly specified) | 78% | inactive |  |  | 75% |  |
| N#Cc1cccc([C@]23CC[C@@H](N(CCN4CC[C@@H](O)C4)C(=O)Nc4ccc(F)c(Cl)c4)CC2C3)c1 (stereo partly specified) | 49% | inactive |  |  | 80% |  |
| CN(C)Cc1cccc([C@]23CC[C@@H](N(CC4CCN(S(C)(=O)=O)CC4)C(=O)Nc4ccc(F)c(Cl)c4)CC2C3)c1 (stereo partly specified) | 26% |  | 15 nM |  | 8% | 7% |
| CC(C)N(CCN(C(=O)Nc1cc(Cl)nc(Cl)c1)[C@@H]1CC[C@]2(c3cccc(C#N)c3)CC2C1)C(C)C (stereo in doubt; 13) | 99% | 58% |  |  |  |  |
| NCc1ncc(C2=CCC(N(CCN3CCCC3)C(=O)Nc3ccc(F)c(Cl)c3)CC2)s1 (stereo unspecified) | 88% | 75% | 13 nM |  | 10% |  |
| CS(=O)(=O)N1CCC(CN(C(=O)Nc2cccc(F)c2)[C@@H]2CC[C@]3(c4cccc(C#N)c4)CC3C2)CC1 (stereo partly specified) |  |  | 9.7 nM |  | 47% | 25% |
| N#Cc1cccc([C@]23CC[C@@H](N(CCNCCF)C(=O)Nc4cc(Cl)nc(Cl)c4)CC2C3)c1 (stereo partly specified) | 89% | 32% | 4.4 nM |  | 84% |  |
| CC(C)N(CCF)CCN(C(=O)Nc1ccc(F)c(Cl)c1)[C@@H]1CC[C@]2(c3cccc(C#N)c3)CC2C1 (stereo partly specified) | 81% | 66% | 12 nM |  | 50% |  |
| CC(C)N(CCO)CCN(C(=O)Nc1ccc(F)c(Cl)c1)[C@@H]1CC[C@]2(c3cccc(C#N)c3)CC2C1 (stereo partly specified) | 73% | 38% | 8.7 nM |  | 88% |  |
| CC(=O)NCc1cccc([C@]23CC[C@@H](N(CCN(C(C)C)C(C)C)C(=O)Nc4ccc(F)c(Cl)c4)CC2C3)c1 (stereo partly specified) |  |  | 31 nM |  | 78% | 62% |
| CS(=O)(=O)N1CCC(CCN(C(=O)Nc2ccc(F)c(C(F)(F)F)c2)[C@@H]2CC[C@]3(c4cccc(C#N)c4)CC3C2)CC1 (stereo partly specified) |  |  | 80 nM |  | 20% | 18% |
